Data from ChEMBL document CHEMBL1128687, “5-Methyl-6-phenyl-1,3,5,6-tetrahydro-3,6-methano-1,5-benzodiazocine-2,4-dione (BA 41899): representative of a novel class of purely calcium-sensitizing agents” (J Med Chem, 1995).
One block for each molecule: values may come before it. The source made the active and inactive calls. The calls are words filed in the database; no cut-off is given here.

Assays:
[1] = species on record: Sus scrofa; assay: Increase in isometric force of porcine myocardial skinned fibers at 30 uM; type: functional
[2] = species on record: Sus scrofa; assay: Effect on porcine myocardial skinned fibers at 1-100 uM (ineffective); type: functional
[3] = species on record: Cavia porcellus; assay: Positive inotropic effect, increased isometric tension on guinea pig heart; type: functional
Outline: (§1)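 Left atria from urethane-anaesthetized guinea pigs in Krebs–Henseleit medium at 32 °C, electrically stimulated isometrically at 2.5 s⁻¹ (also 0.25 s⁻¹); compound applied at 1–100 μM after equilibration, exposure up to 60 min; twitch force recorded, EC50 as concentration giving half-maximal effect.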

[4] = species on record: Sus scrofa; assay: Increased [Ca2+] activated force in porcine myocardial skinned fibers; type: functional; settings: Myocardium
[5] = species on record: Sus scrofa; assay: Maximal activation of porcine myocardial skinned fibers at 40 uM free [Ca2+] without compound; type: functional
[6] = species on record: Sus scrofa; assay: Maximal activation of porcine myocardial skinned fibers at 40 uM [Ca2+] with 100 uM compound; type: functional
[7] = species on record: Sus scrofa; assay: Increase in [Ca2+] activated force in porcine myocardial skinned fibers; type: functional, Myocardium
[8] = species on record: Sus scrofa; assay: Reduced [Ca2+] activated force development on porcine skinned myocardial fibers at 100 uM; type: functional; set-up: scale not given: the % may be the effect or the level left
[9] = target: T1, Alpha-2A adrenergic receptor (Homo sapiens) (UniProt P08913); assay: Effect against Alpha-2 adrenergic receptor using clonidine as ligand; No effect; settings: Cavia porcellus
T1 sequence (whole entry): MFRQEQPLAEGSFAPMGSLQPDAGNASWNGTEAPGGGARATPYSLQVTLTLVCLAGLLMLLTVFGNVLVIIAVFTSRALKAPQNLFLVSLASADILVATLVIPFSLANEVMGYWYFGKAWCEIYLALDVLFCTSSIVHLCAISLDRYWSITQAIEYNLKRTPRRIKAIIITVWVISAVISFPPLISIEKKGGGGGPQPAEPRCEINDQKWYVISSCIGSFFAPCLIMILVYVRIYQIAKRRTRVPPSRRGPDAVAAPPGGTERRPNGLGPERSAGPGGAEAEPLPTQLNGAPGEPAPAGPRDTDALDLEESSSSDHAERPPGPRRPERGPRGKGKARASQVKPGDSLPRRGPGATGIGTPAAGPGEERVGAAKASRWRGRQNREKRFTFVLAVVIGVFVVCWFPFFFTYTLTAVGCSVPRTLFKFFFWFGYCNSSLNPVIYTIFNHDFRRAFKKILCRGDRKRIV

[10] = target: T2, Alpha-1A adrenergic receptor (Homo sapiens) (UniProt P35348); assay: Effect against Alpha-1 adrenergic receptor using prazosin as ligand; No effect; settings: Cavia porcellus
T2 sequence (whole entry): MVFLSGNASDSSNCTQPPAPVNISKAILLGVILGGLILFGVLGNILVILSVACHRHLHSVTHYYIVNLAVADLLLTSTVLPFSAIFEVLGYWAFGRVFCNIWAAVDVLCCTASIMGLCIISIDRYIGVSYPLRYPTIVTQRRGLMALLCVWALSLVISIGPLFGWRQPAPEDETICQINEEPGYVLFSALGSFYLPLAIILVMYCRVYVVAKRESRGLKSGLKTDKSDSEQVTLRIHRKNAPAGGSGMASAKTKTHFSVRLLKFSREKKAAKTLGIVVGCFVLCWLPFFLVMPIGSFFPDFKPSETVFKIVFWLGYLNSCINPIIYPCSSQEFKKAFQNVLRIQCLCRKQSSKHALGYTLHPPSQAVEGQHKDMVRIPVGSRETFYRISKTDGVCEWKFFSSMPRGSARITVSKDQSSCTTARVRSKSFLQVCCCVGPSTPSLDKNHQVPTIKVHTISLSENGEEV

[11] = target: Beta-1 adrenergic receptor (Cavia porcellus) (UniProt B0FL73); assay: Effect against Beta-1 adrenergic receptor using dehydroalprenolol as ligand; No effect
Chain of Beta-1 adrenergic receptor (Cavia porcellus) (B0FL73 1-467): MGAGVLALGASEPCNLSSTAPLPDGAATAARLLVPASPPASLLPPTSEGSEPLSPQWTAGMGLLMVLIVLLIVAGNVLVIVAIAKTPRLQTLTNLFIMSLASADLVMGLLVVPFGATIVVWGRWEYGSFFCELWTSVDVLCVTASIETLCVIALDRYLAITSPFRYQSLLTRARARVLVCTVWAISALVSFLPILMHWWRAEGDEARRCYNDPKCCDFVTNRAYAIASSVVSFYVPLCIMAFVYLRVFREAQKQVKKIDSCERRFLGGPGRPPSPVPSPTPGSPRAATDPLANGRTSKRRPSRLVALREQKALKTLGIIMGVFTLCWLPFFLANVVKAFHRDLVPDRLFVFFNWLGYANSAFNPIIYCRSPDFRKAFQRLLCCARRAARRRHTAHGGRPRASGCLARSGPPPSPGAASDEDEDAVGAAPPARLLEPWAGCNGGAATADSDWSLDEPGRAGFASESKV

[12] = species on record: Cavia porcellus; assay: Inotropic effect at 100 uM; Loses most of its inotropic activity due to resting tension; type: functional; outline: as §1
[13] = target: Histamine H1 receptor (Cavia porcellus) (UniProt P31389); assay: Effect against histamine H1 receptor; No effect
Chain of Histamine H1 receptor (Cavia porcellus) (P31389 whole entry): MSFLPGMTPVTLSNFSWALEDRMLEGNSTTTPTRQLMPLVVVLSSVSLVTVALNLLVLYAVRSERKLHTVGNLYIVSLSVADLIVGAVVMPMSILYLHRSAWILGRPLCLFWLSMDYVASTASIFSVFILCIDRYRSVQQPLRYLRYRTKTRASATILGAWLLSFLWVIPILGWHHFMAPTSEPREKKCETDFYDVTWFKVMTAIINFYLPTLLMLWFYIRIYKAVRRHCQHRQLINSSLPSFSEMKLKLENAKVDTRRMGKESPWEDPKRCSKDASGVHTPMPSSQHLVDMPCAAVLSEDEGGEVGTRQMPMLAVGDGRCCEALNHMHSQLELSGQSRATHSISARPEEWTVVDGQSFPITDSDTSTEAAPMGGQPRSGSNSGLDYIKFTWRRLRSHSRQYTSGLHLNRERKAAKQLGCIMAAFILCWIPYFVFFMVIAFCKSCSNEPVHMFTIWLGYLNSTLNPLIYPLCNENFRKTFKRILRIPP

[14] = species on record: Sus scrofa; assay: Increased contractile response in skinned myocardial fibers in presence of 0.1-10 uM free [Ca2+]; type: functional; settings: Myocardium
[15] = target: Phosphodiesterase 4 (Homo sapiens) (UniProt P27815+Q08499+Q07343+Q08493); assay: Inhibition of Phosphodiesterase 4; type: protein assay; settings: Cavia porcellus
[16] = species on record: Cavia porcellus; assay: Activating effect on Sarcolemmal Ca+2 ATPase was determined
[17] = species on record: Cavia porcellus; assay: Activating effect on Sarcolemmal Ca+2 channel uptake was determined; type: functional
[18] = species on record: Cavia porcellus; assay: Inhibition of desmethoxyverapamil binding to Sarcolemmal Ca+2 channel (No effect)
[19] = target: GABA-A receptor; anion channel (Homo sapiens) (UniProt P14867+P47870+P18507+P28472+P48169+Q99928+Q9UN88+P34903+O00591+O14764+Q8N1C3+P18505+P78334+P47869+P31644+Q16445); assay: Binding affinity against GABA-A benzodiazepine receptor using flunitrazepam; type: protein-complex assay; settings: Cavia porcellus
[20] = species on record: Sus scrofa; assay: Increased [Ca2+] activated force in porcine myocardial skinned fibers (Not effective); type: functional, Myocardium
[21] = species on record: Sus scrofa; assay: Increase in [Ca2+] activated force in porcine myocardial skinned fibers (ineffective); type: functional; settings: Myocardium
[22] = species on record: Cavia porcellus; assay: Reduced spontaneous beating frequency at 1-100 uM in guinea pig heart; type: functional
Outline: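 Right atria from urethane-anaesthetized guinea pigs, mounted isometrically in Krebs–Henseleit medium at 32 °C; spontaneous sinus-node beating rate recorded over 1–100 μM compound; EC50 taken as concentration giving half-maximal effect.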

[23] = species on record: Sus scrofa; assay: Increased [Ca2+] activated force in porcine myocardial skinned fibers by racemic mixture; type: functional; settings: Myocardium
[24] = species on record: Sus scrofa; assay: Increase in isometric force in myocardial skinned fibres at 100 uM with free [Ca2+]; type: functional, Myocardium
[25] = species on record: Sus scrofa; assay: Increase in isometric force of myocardial skinned fibres at 30 uM with free [Ca2+]; type: functional

Compound: COc1ccc(C(=O)N2CCCc3cc(C4=NNC(=O)SC4C)ccc32)cc1OC (centres undefined)
Effect [1]: 400%

Compound: CN1C(=O)C2(c3ccccc3)CC1C(=O)Nc1ccccc12 (centres undefined)
Effect [2]: inactive

Compound: CN1C(=O)C2(c3ccccc3)CC1NC(=O)c1ccccc12 (centres undefined)
Effect [2]: inactive

Compound: CN1C(=O)C2CC1(c1ccccc1)c1ccccc1C(=O)N2 (centres undefined)
Effect [2]: inactive

EC50 [3]: 8 µM | EC50 [4]: 10 µM | EC50 [5]: 3 µM | EC50 [6]: 0.3 µM
Compound: CN1C(=O)C2CC1(c1ccccc1)c1ccccc1NC2=O (single isomer, unassigned; (+)) [listing 1 of 2 here]
Effect [3]: 40% | Effect [7]: 280% | Effect [8]: 17%

Effect [9]: inactive | Effect [10]: inactive | Effect [11]: inactive | Effect [13]: inactive | Effect [15]: inactive | Effect [16]: inactive | Effect [18]: inactive | Effect [19]: inactive
Compound: CN1C(=O)C2CC1(c1ccccc1)c1ccccc1NC2=O (single isomer, unassigned; (+)) [listing 2 of 2 here]
Activity [12]: inactive | Effect [14]: Active | Effect [17]: inactive

EC50 [20]: Not Active
Compound: CN1C(=O)C2CC1(c1ccccc1)c1ccccc1NC2=O (single isomer, unassigned; (-)) [listing 1 of 2 here]

Compound: CN1C(=O)C2CC1(c1ccccc1)c1ccccc1NC2=O (single isomer, unassigned; (-)) [listing 2 of 2 here]
Effect [21]: inactive

EC50 ([3]; Cavia porcellus, Heart): 15 µM | EC50 [23]: 20 µM
Compound: CN1C(=O)C2CC1(c1ccccc1)c1ccccc1NC2=O (stereo in doubt)
Reduction [22]: 55% | Effect [24]: 60% | Effect [25]: 60%
